Measurements from ChEMBL document CHEMBL3102734, “Inhibition of LOX by flavonoids: a structure-activity relationship study” (Eur J Med Chem, 2014).
pIC50, pKi: −log10 of the molar value. Activity calls are given as the source filed them. The calls are words filed in the database; no cut-off is given here.

Columns and labels:
[1] = molecular target: T1, Polyunsaturated fatty acid 5-lipoxygenase (Homo sapiens) (UniProt P09917); assay: Inhibition of 5-LOX-mediated LTB4 production in human neutrophils using arachidonic acid as substrate at 40 uM preincubated for 10 mins followed by substrate addition measured after 8 mins by enzyme immunoassay relative to control
T1 sequence (whole entry): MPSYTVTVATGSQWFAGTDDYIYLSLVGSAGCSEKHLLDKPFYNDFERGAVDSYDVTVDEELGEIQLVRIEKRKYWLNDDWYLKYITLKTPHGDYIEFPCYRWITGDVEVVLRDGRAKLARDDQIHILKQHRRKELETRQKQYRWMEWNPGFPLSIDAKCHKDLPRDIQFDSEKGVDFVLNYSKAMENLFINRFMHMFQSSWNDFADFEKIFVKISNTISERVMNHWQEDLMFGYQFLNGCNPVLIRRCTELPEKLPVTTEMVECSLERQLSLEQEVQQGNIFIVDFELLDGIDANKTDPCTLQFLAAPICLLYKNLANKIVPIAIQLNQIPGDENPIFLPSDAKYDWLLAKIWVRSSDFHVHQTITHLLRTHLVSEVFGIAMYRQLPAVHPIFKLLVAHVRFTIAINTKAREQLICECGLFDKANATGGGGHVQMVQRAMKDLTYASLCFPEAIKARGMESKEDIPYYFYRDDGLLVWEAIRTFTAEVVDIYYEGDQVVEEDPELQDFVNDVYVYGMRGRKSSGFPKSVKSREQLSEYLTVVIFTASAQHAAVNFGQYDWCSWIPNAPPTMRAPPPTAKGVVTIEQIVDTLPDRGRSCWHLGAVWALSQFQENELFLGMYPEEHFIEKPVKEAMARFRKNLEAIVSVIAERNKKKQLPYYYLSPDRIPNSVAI
Outline: (§1)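 Isolated human neutrophils held in HBSS on ice; viability checked by trypan blue. Cells at 3.5×10^6 cells/mL equilibrated 10 min at 37 °C. Flavonoids (0.15–40 μM) pre-incubated 10 min, then A23187 (5 μM) plus arachidonic acid (10 μg/mL) added for 8 min. Stopped with cold methanol and centrifuged 13,000 g, 1 min, 4 °C. LTB4 measured by EIA and expressed as % inhibition of control. NDGA (1 μM) positive control. At least three experiments.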

[2] = molecular target: T2, Seed linoleate 13S-lipoxygenase-1 (Glycine max) (UniProt P08170); assay: Binding affinity to soybean LOX-1 at 1248 uM by STD-[1H] NMR spectroscopic analysis
T2 sequence (whole entry): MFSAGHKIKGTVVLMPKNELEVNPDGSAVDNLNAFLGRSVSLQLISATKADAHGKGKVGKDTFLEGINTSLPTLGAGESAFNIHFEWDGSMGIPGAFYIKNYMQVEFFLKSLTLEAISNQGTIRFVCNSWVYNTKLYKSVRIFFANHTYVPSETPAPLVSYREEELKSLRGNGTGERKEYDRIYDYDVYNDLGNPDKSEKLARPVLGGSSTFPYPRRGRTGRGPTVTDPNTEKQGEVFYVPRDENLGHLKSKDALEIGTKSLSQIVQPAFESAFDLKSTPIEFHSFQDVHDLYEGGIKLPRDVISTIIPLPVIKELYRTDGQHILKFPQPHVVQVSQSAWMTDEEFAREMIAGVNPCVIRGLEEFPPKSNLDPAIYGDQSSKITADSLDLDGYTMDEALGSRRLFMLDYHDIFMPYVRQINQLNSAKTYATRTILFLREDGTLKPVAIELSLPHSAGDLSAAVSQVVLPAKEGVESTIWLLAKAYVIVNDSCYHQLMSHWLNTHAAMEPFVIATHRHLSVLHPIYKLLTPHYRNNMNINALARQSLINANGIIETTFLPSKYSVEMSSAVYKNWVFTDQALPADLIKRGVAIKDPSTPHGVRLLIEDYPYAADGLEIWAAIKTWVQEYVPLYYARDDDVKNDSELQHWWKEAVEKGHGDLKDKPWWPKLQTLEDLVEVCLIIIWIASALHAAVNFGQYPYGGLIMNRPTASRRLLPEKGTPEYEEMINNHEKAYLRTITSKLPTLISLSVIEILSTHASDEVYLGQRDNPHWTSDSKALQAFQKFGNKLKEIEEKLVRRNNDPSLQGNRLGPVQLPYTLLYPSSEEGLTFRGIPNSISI
Outline: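 STD-1H NMR at 37 °C, 600 MHz, cryoprobe. Lyophilized soybean LOX-1 in Tris buffer (20 mM Tris, 7 mM (NH4)2SO4, 3.5 mM MgCl2, 0.3 mM DTT in D2O, pH 9.0). Ligand added from a 16.6 mM DMSO-d6 stock. Final concentrations: LOX 4 μM, ligand 1248 μM, ratio 300:1. On-resonance saturation at 1.0 ppm; off-resonance reference at 20000 Hz.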

[3] = molecular target: T3, Polyunsaturated fatty acid 5-lipoxygenase (Homo sapiens, UniProt P09917); assay: Inhibition of 5-LOX-mediated LTB4 production in human neutrophils using arachidonic acid as substrate preincubated for 10 mins followed by substrate addition measured after 8 mins by enzyme immunoassay
T3 sequence (P09917 whole entry): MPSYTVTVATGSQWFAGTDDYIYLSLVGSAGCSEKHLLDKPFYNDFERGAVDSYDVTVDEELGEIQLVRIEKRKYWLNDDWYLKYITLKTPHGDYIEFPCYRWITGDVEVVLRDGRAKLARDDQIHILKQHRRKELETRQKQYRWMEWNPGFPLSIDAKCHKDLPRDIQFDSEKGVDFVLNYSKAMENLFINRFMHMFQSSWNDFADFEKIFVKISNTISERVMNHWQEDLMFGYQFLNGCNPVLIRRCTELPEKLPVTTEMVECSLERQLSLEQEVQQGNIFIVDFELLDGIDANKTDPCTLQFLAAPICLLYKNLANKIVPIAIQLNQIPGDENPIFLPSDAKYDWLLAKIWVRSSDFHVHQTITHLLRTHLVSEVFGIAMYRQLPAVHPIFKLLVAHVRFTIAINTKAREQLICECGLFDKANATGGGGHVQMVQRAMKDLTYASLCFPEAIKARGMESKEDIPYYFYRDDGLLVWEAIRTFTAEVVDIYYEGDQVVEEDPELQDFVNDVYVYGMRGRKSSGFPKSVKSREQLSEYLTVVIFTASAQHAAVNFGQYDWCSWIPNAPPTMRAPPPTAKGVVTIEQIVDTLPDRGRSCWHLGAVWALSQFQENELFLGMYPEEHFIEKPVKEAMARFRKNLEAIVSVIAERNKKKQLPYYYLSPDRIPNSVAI
Outline: as §1, with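 “blue.” for “blue. Cells at 3.5×10^6 cells/mL equilibrated 10 min at 37 °C.”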

[4] = molecular target: T4, Seed linoleate 13S-lipoxygenase-1 (Glycine max, UniProt P08170); assay: Uncompetitive inhibition of soybean LOX-1 using linoleic acid as substrate preincubated for 5 mins followed by substrate addition by Lineweaver-Burk plot analysis
T4 sequence (P08170 whole entry): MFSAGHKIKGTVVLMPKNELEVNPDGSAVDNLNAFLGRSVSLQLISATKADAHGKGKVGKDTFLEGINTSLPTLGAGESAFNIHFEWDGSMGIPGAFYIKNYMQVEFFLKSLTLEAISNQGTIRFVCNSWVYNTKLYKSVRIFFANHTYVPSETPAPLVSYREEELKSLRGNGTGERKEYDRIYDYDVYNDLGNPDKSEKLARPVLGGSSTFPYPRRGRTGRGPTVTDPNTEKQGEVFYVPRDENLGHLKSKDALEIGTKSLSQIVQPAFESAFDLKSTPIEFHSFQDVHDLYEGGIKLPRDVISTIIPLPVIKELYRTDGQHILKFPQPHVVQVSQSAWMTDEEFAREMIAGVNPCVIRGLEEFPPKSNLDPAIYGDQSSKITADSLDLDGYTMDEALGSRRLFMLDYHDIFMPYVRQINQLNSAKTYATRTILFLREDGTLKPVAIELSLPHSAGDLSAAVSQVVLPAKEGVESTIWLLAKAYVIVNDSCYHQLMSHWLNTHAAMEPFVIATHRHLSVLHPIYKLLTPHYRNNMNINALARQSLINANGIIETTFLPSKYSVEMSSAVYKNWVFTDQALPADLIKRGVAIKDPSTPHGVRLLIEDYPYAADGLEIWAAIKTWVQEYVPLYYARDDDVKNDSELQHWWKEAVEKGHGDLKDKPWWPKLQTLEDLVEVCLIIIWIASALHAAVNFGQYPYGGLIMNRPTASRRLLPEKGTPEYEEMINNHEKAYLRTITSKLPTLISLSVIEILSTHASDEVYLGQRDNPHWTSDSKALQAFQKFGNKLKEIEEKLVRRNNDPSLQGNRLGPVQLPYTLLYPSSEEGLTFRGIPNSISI
Outline: (§2)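 Soybean LOX-1 (supplied lyophilized) kinetic assay. Enzyme pre-incubated with inhibitor 5 min, then linoleic acid added. Readings every 30 s for 10 min; rate taken as the 0–3 min slope. Three inhibitor concentrations tested against three substrate concentrations. Inhibition type assigned by nonlinear Michaelis–Menten fitting and Lineweaver–Burk plots. At least four experiments, each in triplicate.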

[5] = molecular target: T1, Polyunsaturated fatty acid 5-lipoxygenase (Homo sapiens); assay: Inhibition of 5-LOX-mediated LTB4 production in human neutrophils using arachidonic acid as substrate at 0.15 to 40 uM preincubated for 10 mins followed by substrate addition measured after 8 mins by enzyme immunoassay relative to control; outline: as §1
[6] = molecular target: T4, Seed linoleate 13S-lipoxygenase-1; assay: Mixed noncompetitive type inhibition of soybean LOX-1 using linoleic acid as substrate preincubated for 5 mins followed by substrate addition by Lineweaver-Burk plot analysis
Outline: as §2, with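 “added. Conversion to the cis,trans-hydroperoxide followed at 234 nm at 30 °C with continuous soft shaking.” for “added.”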

Compound: O=C1c2c(O)cc(O)cc2O[C@H](c2ccc(O)c(O)c2)[C@H]1O
- inhibition [1]: 19.9%

Compound: O=c1cc(-c2ccc(O)c(O)c2)oc2cc(O)cc(O)c12 [LUTEOLIN]
- Activity [2]: Active
- pIC50 [3]: 5.80
- pKi [4]: 3.91

Compound: COc1ccc(-c2cc(=O)c3c(O)cc(O)cc3o2)cc1O
- inhibition [5]: inactive

Compound: O=c1cc(-c2ccc(O)c(O)c2)oc2cccc(O)c12
- Activity [2]: Active
- pIC50 [3]: 5.54
- pKi [4]: 4.74

Compound: O=c1cc(-c2ccc(O)c(O)c2)oc2ccccc12
- pKi [6]: 4.07
- Activity [2]: Active
- pIC50 [3]: 5.77

Compound: O=c1cc(-c2cccc(O)c2)oc2cccc(O)c12
- inhibition [1]: < 50%
